ABCB6 inh 2: inhibitors of human ABC transporter ABCB6 | K562-ABCB6 porphyrin accumulation, flow cytometry, 1 h; hits give low values | fluorescence ratio to DMSO, % at 10 µM | AID 602162 | hit rate 0.19% among 360,000 | Q9NP58;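 active means fluorescence ratio to DMSO below 75%, the collection mean minus 3 SD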;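 further: signal is porphyrin accumulated inside mitochondria; 100% equals median channel fluorescence of DMSO control wells; lower ratio means ABCB6 inhibition with less porphyrin fluorescence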
CHT block: human CHT choline transport inhibition | Q9GZV3 | CHT-expressing cells, membrane potential dye, choline response; hits give low values | B-score at 10 µM | hit rate 0.86% among 310,000;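 active means B-score over 3 SD under the library average, and starting fluorescence ratio not unusually high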;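 further: choline stimulus applied at its EC90 after an EC20 pre-addition; B-score computed on integrated fluorescence ratio after choline addition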
Target sequence (Q9GZV3 whole entry, looked up): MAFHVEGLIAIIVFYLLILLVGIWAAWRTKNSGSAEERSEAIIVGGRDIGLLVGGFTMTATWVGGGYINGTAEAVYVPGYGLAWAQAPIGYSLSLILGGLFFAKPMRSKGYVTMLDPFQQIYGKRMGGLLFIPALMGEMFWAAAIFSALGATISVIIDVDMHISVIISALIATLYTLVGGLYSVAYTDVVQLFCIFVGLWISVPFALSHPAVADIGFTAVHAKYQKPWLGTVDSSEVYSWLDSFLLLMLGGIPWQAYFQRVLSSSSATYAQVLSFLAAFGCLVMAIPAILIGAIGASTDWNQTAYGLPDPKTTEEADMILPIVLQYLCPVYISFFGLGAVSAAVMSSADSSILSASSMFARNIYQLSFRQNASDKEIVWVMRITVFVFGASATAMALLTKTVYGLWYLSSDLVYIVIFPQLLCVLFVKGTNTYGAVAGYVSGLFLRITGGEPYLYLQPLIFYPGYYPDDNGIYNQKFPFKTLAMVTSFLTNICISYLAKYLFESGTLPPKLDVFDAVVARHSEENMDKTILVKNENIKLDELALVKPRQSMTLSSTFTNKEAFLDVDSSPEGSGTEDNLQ
TNAP act hi DEA: activators of human TNAP at high phosphate acceptor concentration | P05186 | purified TNAP, CDP-star luminescence, 1 M DEA, 30 min; hits give high values; 0 = EDTA background, 1 = DMSO-only activity | activation factor at 20 µM | 200,000 tested, under 10 active | AID 1136;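 active means activation factor at least 2 at 20 µM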
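Test system – human TNAP · Doses – 20 µM single point · Incubation – 30 min, room temperature · Signal – luminescent substrate turnover signal · Read-out basis – activation factor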
CHT PAM: human CHT allosteric activation | Q9GZV3 | CHT-expressing cells, membrane potential dye, choline EC20; hits give high values; LV-AA mutant CHT in HEK293 cells | B-score at 10 µM | hit rate 0.49% among 310,000 | AID 488977;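 active means initial fluorescence not abnormally high and integrated response B-score, plate-corrected, over 3 SD above library mean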
TNAP inh no acc: TNAP (human) inhibition, acceptor-free conditions; P05186; purified TNAP, CDP-star luminescence, 30 min; inhibition, % at 20 µM; hit rate 0.26% among 200,000; AID 1012;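 active means tissue-nonspecific alkaline phosphatase inhibition above about 50% at 20 µM in the single-dose screen, limit read from the data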;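 further: 0% = DMSO negative control and 100% = EDTA positive control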
TNAP inh hiacc: inhibitors of human TNAP at high phosphate acceptor concentration. P05186. purified TNAP, CDP-star luminescence, 1 M DEA. inhibition, % at 20 µM. hit rate 0.03% among 200,000. AID 1135;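 active means over 50% inhibition of tissue-nonspecific alkaline phosphatase at 20 µM in the single-dose screen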;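 further: plate controls were DMSO wells for no effect and EDTA-quenched wells as full inhibition for full effect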
CHT activ conf: human CHT activation, confirmatory screen. activation, % at 10 µM. CHT-expressing cells, membrane potential dye fluorescence (FDSS); % of choline EC20–EC90 response window; HEK293 expressing CHT LV-AA mutant; choline added at its EC20. hit rate 91% among 2,500. shares compounds with CHT PAM;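 active means primary screen active, with duplicate mean activation above negative control mean plus 3 SD, cut at about 11% in these data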
HEK293 MP dye: CHT activator counter-screen hit in parental HEK293 cells | ratio readout change at 10 µM, hits read low | membrane potential dye fluorescence (FDSS); measured after EC20 choline addition | shares compounds with CHT PAM | hit rate 62% among 2,500;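 active means duplicate-averaged ratio beyond 3 SD from buffer wells, up or down, though filed actives are nearly all decreases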
* = called active by the depositor; ! = not active in a repeat. Most compounds without a hit are left out; they make up all but 1.4% or so of the library.

For c1ccc(CN2CCC(Nc3nc(-c4cccs4)nc4ccccc34)CC2)cc1 the results were ABCB6 inh 2 99, CHT block inactive, TNAP act hi DEA 1, CHT PAM inactive, TNAP inh no acc -6, TNAP inh hiacc -3, CHT activ conf 23* and HEK293 MP dye -48*.
CCCc1[nH]c(=O)c(C#N)c2c1CCCC2 was read as ABCB6 inh 2 99, CHT block inactive, TNAP act hi DEA 1, CHT PAM inactive, TNAP inh no acc -9 and TNAP inh hiacc -2.
For Oc1ccccc1N=Nc1nc(-c2ccccc2)c(-c2ccccc2)[nH]1 the results were ABCB6 inh 2 107, CHT block inactive, TNAP act hi DEA 1, CHT PAM inactive, TNAP inh no acc 35, TNAP inh hiacc -2, CHT activ conf 0 and HEK293 MP dye inactive.
CCN(CC)C(=O)Cn1ncc2c1-c1ccccc1OC2 was read as ABCB6 inh 2 99, CHT block inactive, TNAP act hi DEA 1, CHT PAM inactive, TNAP inh no acc -12 and TNAP inh hiacc 2.
`Cc1cccn2c(CN3CCNC(=O)CC3)c(C(=O)N(C)CCc3ccccc3)nc12` gave ABCB6 inh 2 91, CHT block inactive, TNAP act hi DEA 1.1, CHT PAM inactive, TNAP inh no acc -8, TNAP inh hiacc -7, CHT activ conf 1 and HEK293 MP dye inactive.
`COc1cc(OC)c(-c2nc3cnccc3n2C)cc1OC` gave ABCB6 inh 2 95, CHT block inactive, TNAP act hi DEA 1, CHT PAM 6.6*, TNAP inh no acc -12, TNAP inh hiacc -3, CHT activ conf 55* and HEK293 MP dye -53*.
O=C(O)CCc1ccc(S(=O)(=O)N2CCOCC2)cc1 was read as ABCB6 inh 2 96, CHT block inactive, TNAP act hi DEA 1.1, CHT PAM inactive, TNAP inh no acc -2 and TNAP inh hiacc -6.
CCN(CC)CCn1c(=N)n(CC(O)COc2cccc(C)c2)c2ccccc21 (configuration not stated) was read as ABCB6 inh 2 103, CHT block inactive, TNAP act hi DEA 1.1, CHT PAM 6.4*, TNAP inh no acc -14, TNAP inh hiacc -11, CHT activ conf 54* and HEK293 MP dye inactive.
`Cc1c(O)c(CN2CCCC2)cc2c3c(c(=O)oc12)CCC3` gave ABCB6 inh 2 115, CHT block inactive, TNAP act hi DEA 1, CHT PAM 9.8*, TNAP inh no acc -9, TNAP inh hiacc 0, CHT activ conf 37* and HEK293 MP dye -72*.
NC(=O)C1=C[C@H](c2csc3ccccc23)C[C@H](OCCCCO)O1 was read as ABCB6 inh 2 102, CHT block inactive, TNAP act hi DEA 1, CHT PAM inactive, TNAP inh no acc -2 and TNAP inh hiacc 2.
Screening COc1c(N2CCNC(C)C2)c(F)cc2c(=O)c(C(=O)O)cn(C3CC3)c12 (configuration not stated) returned CHT block inactive, CHT PAM 6.7*, CHT activ conf 36* and HEK293 MP dye -45*.
For O=C(CN1C(=O)S/C(=C\c2ccccc2Cl)C1=O)NCCCn1ccnc1 the results were ABCB6 inh 2 103, CHT block inactive and CHT PAM inactive.
CCc1nnc(NC(=O)CSc2nnc3nc(C)cc(C)n23)s1 was read as ABCB6 inh 2 92, CHT block inactive, CHT PAM 8.5*, CHT activ conf 52* and HEK293 MP dye -61*.
`CC(CCc1ccccc1)NC(=O)/C=C/c1ccccc1` (configuration not stated) gave ABCB6 inh 2 95, CHT block inactive, TNAP act hi DEA 1, CHT PAM inactive, TNAP inh no acc 4 and TNAP inh hiacc -2.
Screening CC(NC(=S)NC(=O)c1ccccc1Br)c1ccccc1 (configuration not stated) returned ABCB6 inh 2 98, CHT block inactive and CHT PAM inactive.
For COc1ccccc1OCc1nnc(SCC(=O)N2CCCC2)o1 the results were ABCB6 inh 2 96, CHT block inactive and CHT PAM inactive.
For Clc1cncc(Cl)c1N/N=C/c1ccncc1 the results were ABCB6 inh 2 98, CHT block inactive, TNAP act hi DEA 1, CHT PAM inactive, TNAP inh no acc -1, TNAP inh hiacc -2, CHT activ conf 51* and HEK293 MP dye -53*.
`C[N+]1(CCCCSc2ccc(O)cc2)CCCCC1` gave ABCB6 inh 2 104, CHT block inactive, TNAP act hi DEA 1, CHT PAM inactive, TNAP inh no acc 22 and TNAP inh hiacc -2.
`Cn1c(CCN2CCCCC2)nc2cc([N+](=O)[O-])ccc21` gave ABCB6 inh 2 100, CHT block inactive, TNAP act hi DEA 1, CHT PAM 8.5*, TNAP inh no acc -4, TNAP inh hiacc -2, CHT activ conf 58* and HEK293 MP dye -62*.
`Cc1cccc2c(=O)cc(C)n(CC(=O)N3CCCCC3)c12` gave ABCB6 inh 2 95, CHT block inactive, TNAP act hi DEA 1, CHT PAM 7.6*, TNAP inh no acc -5, TNAP inh hiacc -2, CHT activ conf 62* and HEK293 MP dye -70*.
`COC(=O)c1nnn(-c2nc(N3CCOCC3)nc(N3CCOCC3)n2)c1C` gave ABCB6 inh 2 87, CHT block inactive, TNAP act hi DEA 1, CHT PAM 7.8*, TNAP inh no acc -3, TNAP inh hiacc 1, CHT activ conf 33* and HEK293 MP dye -40*.
`COc1ccc(OC)c(NC(=O)Nc2nnc(N3CCCCC3C)s2)c1` (configuration not stated) gave ABCB6 inh 2 98, CHT block inactive and CHT PAM inactive.
Screening c1ccc(C[n+]2cccc(-c3ccccc3)c2)cc1 returned ABCB6 inh 2 96, CHT block inactive, TNAP act hi DEA 1, CHT PAM inactive, TNAP inh no acc -6 and TNAP inh hiacc -2.
For NC1CCN(c2c(F)cc3c(=O)c(C(=O)O)cn(C4CC4)c3c2Cl)C1 (configuration not stated) the results were ABCB6 inh 2 101, CHT block inactive, CHT PAM inactive, CHT activ conf 18* and HEK293 MP dye -48*.
Screening COc1ccc(C2=NN(C(N)=S)C(c3ccco3)C2)cc1 (configuration not stated) returned ABCB6 inh 2 126, CHT block inactive, TNAP act hi DEA 1, CHT PAM inactive, TNAP inh no acc -4 and TNAP inh hiacc 2.
